Data as given in ChEMBL document CHEMBL1152709, “Tricyclic HIV integrase inhibitors: VI. SAR studies of 'benzyl flipped' C3-substituted pyrroloquinolines” (Bioorg Med Chem Lett, 2009).

How the values were obtained:
[1] = Oral bioavailability in dog at pH 2.2; format: ADME, organism-based, Canis lupus familiaris; settings: in vivo
Method in brief: (§1)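 Oral dosing of parent compound as a solution in EtOH, PG, PEG400 and citric acid at pH 2.2, alongside an i.v. group (pH 3.3). F (%) was calculated from p.o. versus i.v. AUC. Values are the mean of three animals per study.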

[2] = Half life in iv dosed rat at pH 3.3; format: ADME, organism-based; settings: in vivo
Method in brief: (§2)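 Parent compound given i.v. as a solution in EtOH, PG, PEG400 and citric acid at pH 3.3. Total body clearance and T½ were derived from the i.v. group. Values are the mean of three animals per study.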

[3] = system: Human immunodeficiency virus 1; assay: Antiviral activity against HIV1 3B infected in human MT2 cells after 5 days by cell-titer method in presence of human serum albumin and alpha1-acid glycoprotein; format: functional, organism-based; settings: Human immunodeficiency virus 1, 3B, MT2, 120 h
Method in brief: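 Same MT-2/HIV-1 IIIB assay (m.o.i. 0.01, 5 days at 37 °C, CellTiter-Glo read-out), run in 10% FBS with or without HSA (35 mg/ml) or α1-AGP (1.5 mg/ml). The combined-protein (serum-adjusted) EC₅₀ was calculated from the EC₅₀ values with each protein alone, using an equation derived from competitive binding assumptions.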

[4] = Clearance in iv dosed dog at pH 3.3; format: ADME, organism-based, Canis lupus familiaris; settings: in vivo; method in brief: as §2
[5] = Oral bioavailability in rat at pH 2.2; format: ADME, organism-based; settings: in vivo; method in brief: as §1
[6] = Half life in iv dosed dog at pH 3.3; format: ADME, organism-based, Canis lupus familiaris; settings: in vivo; method in brief: as §2
[7] = system: Human immunodeficiency virus 1; assay: Antiviral activity against HIV1 3B infected in human MT2 cells after 5 days by cell-titer assay in presence of 10% FBS; format: functional, organism-based; settings: Human immunodeficiency virus 1, 3B, MT2, 120 h
Method in brief: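 MT-2 cells infected with HIV-1 IIIB (m.o.i. 0.01, 3 h), then about 1.5 × 10⁴ cells per well added to 9 concentrations of 5-fold serially diluted drug in triplicate, in culture medium with 10% FBS. Incubated 5 days at 37 °C. Viability read by CellTiter-Glo chemiluminescence after 10 min lysis at room temperature. Values are means of at least two experiments.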

[8] = Clearance in iv dosed rat at pH 3.3; format: ADME, organism-based; settings: in vivo; method in brief: as §2
[9] = target: Human immunodeficiency virus type 1 integrase (Human immunodeficiency virus 1, UniProt Q7ZJM1); assay: Inhibition of HIV1 HXB2 integrase strand transfer activity by microtiter assay
Method in brief: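 Strand transfer measured in a microtiter format using DIG-tagged target DNA, detected with anti-DIG antibody–horseradish peroxidase conjugate. IC50 reported in nM as the mean of at least two experiments.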

Sequence of Human immunodeficiency virus type 1 integrase (Q7ZJM1 whole entry): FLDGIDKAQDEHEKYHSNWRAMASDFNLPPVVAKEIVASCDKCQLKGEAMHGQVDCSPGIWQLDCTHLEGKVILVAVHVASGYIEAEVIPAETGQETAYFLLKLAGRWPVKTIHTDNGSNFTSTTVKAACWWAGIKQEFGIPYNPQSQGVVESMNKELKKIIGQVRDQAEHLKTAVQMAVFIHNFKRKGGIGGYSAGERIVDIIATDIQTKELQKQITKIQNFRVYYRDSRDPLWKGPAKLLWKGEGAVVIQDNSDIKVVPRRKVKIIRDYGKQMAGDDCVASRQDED

## CN1Cc2c(c(O)c3ncc(Cc4ccc(F)c(Cl)c4)cc3c2N(C)S(C)(=O)=O)C1=O
[1]
  bioavailability: 60%
[2]
  half-life: 1.7 h
[3]
  EC50: 35 nM
[4]
  clearance: 2 mL/min/kg
[5]
  bioavailability: 11%
[6]
  half-life: 8.8 h
[7]
  EC50: 1.1 nM
[8]
  clearance: 3.67 mL/min/kg
[9]
  IC50: 265 nM

## COc1c2c(c(O)c3ncc(Cc4ccc(F)cc4)cc13)C(=O)N(C)C2
[7]
  EC50: 20 nM
[9]
  IC50: 100 nM

## COc1c2c(c(O)c3ncc(Cc4ccc(F)cc4)cc13)C(=O)N(Cc1ccc(F)cc1)C2
[7]
  EC50: 105 nM
[9]
  IC50: 600 nM

## CN1Cc2c(c(O)c3ncc(Cc4ccc(F)cc4)cc3c2N(C)S(C)(=O)=O)C1=O
[1]
  bioavailability: 47%
[2]
  half-life: 0.4 h
[3]
  EC50: 7 nM
[4]
  clearance: 2.17 mL/min/kg
[5]
  bioavailability: 12%
[6]
  half-life: 4.4 h
[7]
  EC50: 2 nM
[8]
  clearance: 8.17 mL/min/kg
[9]
  IC50: 80 nM

## COc1c2c(c(O)c3ncc(Cc4ccc(F)cc4)cc13)C(=O)NC2
[3]
  EC50: 27 nM
[7]
  EC50: 16 nM
[9]
  IC50: 14 nM
